System: U2OS
Experiment: Multiplex assay against U2OS
Assay type: toxicity, cell-based
Details: human
Outline: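 Values for tubulin, mitochondrial-mass and membrane-permeability phenotypes are per cents of cells with healthy nuclei. These cells were identified by CellPathfinder machine-learning gating of live cells that had been stained at seeding with Hoechst33342, BioTracker Green Microtubule Cytoskeleton Dye, MitoTracker Red and Annexin V Alexa Fluor 680 and imaged on a CQ1 microscope at 37°C and 5% CO2 after compound addition. The gating first set Hoechst high-intensity objects apart from normal cells, then split normal cells into healthy, pyknosed or fragmented nuclei, and pyknosed cells into mitotic or apoptotic.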

[1] = 24 h, 1 µM, compound concentration 1 uM, replicate 2
[2] = 24 h, 10 µM, compound concentration 10 uM, replicate 1
[3] = 24 h, 10 µM, compound concentration 10 uM, replicate 2
[4] = 48 h, 1 µM, compound concentration 1 uM, replicate 1
[5] = 48 h, 1 µM, compound concentration 1 uM, replicate 2
[6] = 48 h, 10 µM, compound concentration 10 uM, replicate 1
[7] = 48 h, 10 µM, compound concentration 10 uM, replicate 2

C=CC(=O)Nc1cc(-n2c(=O)ccc3cnc4ccc(-c5ccc(NS(C)(=O)=O)cc5)cc4c32)ccc1C
Population Pyknosed Nuclei (%) [1]: 11% | Population Tubulin-Different-Phenotype (%) [1]: 22% | Total Cell Count [1]: 79 | Population Apoptotic (%) [2]: 53% | Population Fragmented Nuclei (%) [2]: 17% | Population Healthy Nuclei (%) [2]: 69% | Population Hoechst High Intensity Objects (%) [2]: 3% | Population Membrane Permeable-Phenotype (%) [2]: 8% | Population Mitochondria Different-Phenotype (%) [2]: 17% | Population Mitotic Cells (%) [2]: 46% | Population Normal (%) [2]: 96% | Population Pyknosed Nuclei (%) [2]: 13% | Population Tubulin-Different-Phenotype (%) [2]: 15% | Total Cell Count [2]: 202 | Population Apoptotic (%) [3]: 84% | Population Fragmented Nuclei (%) [3]: 21% | Population Healthy Nuclei (%) [3]: 32% | Population Hoechst High Intensity Objects (%) [3]: 5% | Population Membrane Permeable-Phenotype (%) [3]: 22% | Population Mitochondria Different-Phenotype (%) [3]: 50% | Population Mitotic Cells (%) [3]: 15% | Population Normal (%) [3]: 94% | Population Pyknosed Nuclei (%) [3]: 46% | Population Tubulin-Different-Phenotype (%) [3]: 33% | Total Cell Count [3]: 59 | Population Apoptotic (%) [4]: 25% | Population Fragmented Nuclei (%) [4]: 5% | Population Healthy Nuclei (%) [4]: 87% | Population Hoechst High Intensity Objects (%) [4]: 2% | Population Membrane Permeable-Phenotype (%) [4]: 1% | Population Mitochondria Different-Phenotype (%) [4]: 14% | Population Mitotic Cells (%) [4]: 74% | Population Normal (%) [4]: 97% | Population Pyknosed Nuclei (%) [4]: 7% | Population Tubulin-Different-Phenotype (%) [4]: 14% | Total Cell Count [4]: 360 | Population Apoptotic (%) [5]: 9% | Population Fragmented Nuclei (%) [5]: 9% | Population Healthy Nuclei (%) [5]: 81% | Population Hoechst High Intensity Objects (%) [5]: 3% | Population Membrane Permeable-Phenotype (%) [5]: 0% | Population Mitochondria Different-Phenotype (%) [5]: 12% | Population Mitotic Cells (%) [5]: 90% | Population Normal (%) [5]: 96% | Population Pyknosed Nuclei (%) [5]: 9% | Population Tubulin-Different-Phenotype (%) [5]: 20% | Total Cell Count [5]: 115 | Population Apoptotic (%) [6]: 77% | Population Fragmented Nuclei (%) [6]: 15% | Population Healthy Nuclei (%) [6]: 72% | Population Hoechst High Intensity Objects (%) [6]: 4% | Population Membrane Permeable-Phenotype (%) [6]: 10% | Population Mitochondria Different-Phenotype (%) [6]: 19% | Population Mitotic Cells (%) [6]: 22% | Population Normal (%) [6]: 95% | Population Pyknosed Nuclei (%) [6]: 12% | Population Tubulin-Different-Phenotype (%) [6]: 9% | Total Cell Count [6]: 257 | Population Apoptotic (%) [7]: 95% | Population Fragmented Nuclei (%) [7]: 19% | Population Healthy Nuclei (%) [7]: 35% | Population Hoechst High Intensity Objects (%) [7]: 5% | Population Membrane Permeable-Phenotype (%) [7]: 22% | Population Mitochondria Different-Phenotype (%) [7]: 33% | Population Mitotic Cells (%) [7]: 4% | Population Normal (%) [7]: 94% | Population Pyknosed Nuclei (%) [7]: 45% | Population Tubulin-Different-Phenotype (%) [7]: 33% | Total Cell Count [7]: 54

Source: ChEMBL document CHEMBL4689842, “EUbOPEN Chemogenomics Library wave 1” (2021)
